Experiments:
[1] = Number of colony forming cells of human gynecologic tumor showing sensitivity among the 4 colony forming cells tested in vitro at compound concentration of 2.0 uM; format: functional
Outline: (§1)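 Fresh human tumor specimens from patients at the Arizona Cancer Center, run in the human tumor cloning (colony-forming) assay by a standard protocol. Read-out was [3H]thymine uptake by tumor-colony-forming cells.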

MCF7 [2] = experiment: Inhibition of cell growth in (MCF7 breast) dox cell line; format: functional, cell-based; conditions: Homo sapiens
[3] = Number of colony forming cells of human stomach tumor showing sensitivity among the 1 colony forming cells tested in vitro at compound concentration of 2.0 uM; format: functional
Outline: (§2)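 Fresh human tumor specimens, obtained from patients at the Arizona Cancer Center, were tested as tumor-colony-forming cells in the human tumor cloning assay. Sensitivity was scored as a 50% or greater decrease in […] uptake by treated colony-forming cells relative to untreated control colony-forming cells. The value is the count of sensitive specimens among those tested.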

[4] = Number of colony forming cells of human lung tumor showing sensitivity among the 2 colony forming cells tested in vitro at compound concentration of 0.2 uM; format: functional; outline: as §1
[5] = Number of colony forming cells of human ovary tumor showing sensitivity among the 10 colony forming cells tested in vitro at compound concentration of 20 uM; format: functional, Female gonad; outline: as §1
Breast carcinoma cell [6] = experiment: Number of colony forming cells of human breast tumor showing sensitivity among the 4 colony forming cells tested in vitro at compound concentration of 0.2 uM; format: functional; outline: as §1
[7] = Number of colony forming cells of human lung tumor showing sensitivity among the 2 colony forming cells tested in vitro at compound concentration of 2.0 uM; format: functional; outline: as §1
[8] = Number of colony forming cells of human sarcoma tumor showing sensitivity among the 8 colony forming cells tested in vitro at compound concentration of 2.0 uM; format: functional; outline: as §2
[9] = Number of colony forming cells of human lung tumor showing sensitivity among the 2 colony forming cells tested in vitro at compound concentration of 20 uM; format: functional; outline: as §1
L1210 [10] = experiment: Inhibition of cell growth in drug sensitive L1210 leukemia cell line determined by MTT assay; format: functional, cell-based; conditions: Mus musculus
[11] = Number of colony forming cells of human ovary tumor showing sensitivity among the 10 colony forming cells tested in vitro at compound concentration of 0.2 uM; format: functional, Female gonad; outline: as §1
MCF7 [12] = experiment: Inhibition of cell growth in drug sensitive MCF-7 breast cell line; format: functional, cell-based; conditions: Homo sapiens
[13] = Number of colony forming cells of human melanoma tumor showing sensitivity among the 10 colony forming cells tested in vitro at compound concentration of 20 uM; format: functional; outline: as §1
RPMI-8226 [14] = experiment: Inhibition of cell growth in drug resistant 8226 myeloma cell line; format: functional, cell-based; conditions: Homo sapiens
[15] = Number of colony forming cells of human ovary tumor showing sensitivity among the 11 colony forming cells tested in vitro at compound concentration of 2.0 uM; format: functional, Female gonad; outline: as §1
[16] = Number of colony forming cells of human melanoma tumor showing sensitivity among the 5 colony forming cells tested in vitro at compound concentration of 0.2 uM; format: functional; outline: as §1
RPMI-8226 [17] = experiment: Inhibition of cell growth in drug sensitive 8226 myeloma cell line; format: functional, cell-based; conditions: Homo sapiens
WiDr [18] = experiment: Inhibition of cell growth in drug sensitive WiDr colon cell line; format: functional, cell-based; conditions: Homo sapiens
[19] = Number of colony forming cells of human stomach tumor showing sensitivity among the 1 colony forming cells tested in vitro at compound concentration of 20 uM; format: functional; outline: as §2
[20] = Number of colony forming cells of human myeloma tumor showing sensitivity among the 2 colony forming cells tested in vitro at compound concentration of 0.2 uM; format: functional; outline: as §1
Breast carcinoma cell [21] = experiment: Number of colony forming cells of human breast tumor showing sensitivity among the 4 colony forming cells tested in vitro at compound concentration of 2.0 uM; format: functional; outline: as §1
[22] = Number of colony forming cells of human myeloma tumor showing sensitivity among the 2 colony forming cells tested in vitro at compound concentration of 20 uM; format: functional; outline: as §1
A-375 = experiment: Inhibition of cell growth in (A375) melan cell line; format: functional, cell-based; conditions: Homo sapiens
L1210 [23] = experiment: Inhibition of cell growth in (L1210 leukemia) MDR cells determined by MTT assay; format: functional, cell-based; conditions: Mus musculus
[24] = Number of colony forming cells of human sarcoma tumor showing sensitivity among the 8 colony forming cells tested in vitro at compound concentration of 20 uM; format: functional; outline: as §2
[25] = Number of colony forming cells of human gynecologic tumor showing sensitivity among the 4 colony forming cells tested in vitro at compound concentration of 20 uM; format: functional; outline: as §1
[26] = Number of colony forming cells of human gynecologic tumor showing sensitivity among the 4 colony forming cells tested in vitro at compound concentration of 0.2 uM; format: functional; outline: as §1
[27] = Number of colony forming cells of human myeloma tumor showing sensitivity among the 2 colony forming cells tested in vitro at compound concentration of 2.0 uM; format: functional; outline: as §1
OVCAR-3 = experiment: Inhibition of cell growth in (OVCAR-3) ovarian cell line; format: functional, cell-based; conditions: Homo sapiens
[28] = Number of colony forming cells of human sarcoma tumor showing sensitivity among the 2 colony forming cells tested in vitro at compound concentration of 0.2 uM; format: functional; outline: as §2
WiDr [29] = experiment: Inhibition of cell growth in drug resistant WiDr colon cell line; format: functional, cell-based; conditions: Homo sapiens
Breast carcinoma cell [30] = experiment: Number of colony forming cells of human breast tumor showing sensitivity among the 4 colony forming cells tested in vitro at compound concentration of 20 uM; format: functional; outline: as §1
MCF7 [31] = experiment: Inhibition of cell growth in (MCF7 breast) mitox cell line; format: functional, cell-based; conditions: Homo sapiens
A549 = experiment: Inhibition of cell growth in (A-549) lung cell line; format: functional, cell-based; conditions: Homo sapiens
[32] = Number of colony forming cells of human stomach tumor showing sensitivity among the 1 colony forming cells tested in vitro at compound concentration of 0.2 uM; format: functional; outline: as §2
[33] = Number of colony forming cells of human melanoma tumor showing sensitivity among the 10 colony forming cells tested in vitro at compound concentration of 2.0 uM; format: functional; outline: as §1
L1210 [34] = experiment: Cytotoxicity was measured as 50% inhibition of cell growth in drug sensitive L1210 leukemia cell line and is determined by MTT assay; format: functional, cell-based, Homo sapiens; conditions: Mus musculus
MCF7 [35] = experiment: Cytotoxicity was measured as 50% inhibition of cell growth in drug sensitive MCF-7 breast cell line; format: functional, cell-based, Mus musculus; conditions: Homo sapiens
[36] = Number of colony forming cells of human melanoma tumor showing sensitivity among the 10 colony forming cells tested in vitro at compound concentration of 1.0 uM; format: functional; outline: as §1
[37] = Number of colony forming cells of human gynecologic tumor showing sensitivity among the 4 colony forming cells tested in vitro at compound concentration of 1.0 uM; format: functional; outline: as §1
Breast carcinoma cell [38] = experiment: Number of colony forming cells of human breast tumor showing sensitivity among the 4 colony forming cells tested in vitro at compound concentration of 1.0 uM; format: functional; outline: as §1
[39] = Number of colony forming cells of human myeloma tumor showing sensitivity among the 3 colony forming cells tested in vitro at compound concentration of 10 uM; format: functional; outline: as §1
[40] = Number of colony forming cells of human sarcoma tumor showing sensitivity among the 8 colony forming cells tested in vitro at compound concentration of 1.0 uM; format: functional; outline: as §2
[41] = Number of colony forming cells of human myeloma tumor showing sensitivity among the 3 colony forming cells tested in vitro at compound concentration of 0.1 uM; format: functional; outline: as §1
[42] = Number of colony forming cells of human lung tumor showing sensitivity among the 2 colony forming cells tested in vitro at compound concentration of 0.1 uM; format: functional; outline: as §1
[43] = Number of colony forming cells of human melanoma tumor showing sensitivity among the 10 colony forming cells tested in vitro at compound concentration of 10 uM; format: functional; outline: as §1
[44] = Number of colony forming cells of human stomach tumor showing sensitivity among the 1 colony forming cells tested in vitro at compound concentration of 1.0 uM; format: functional; outline: as §2
[45] = Number of colony forming cells of human melanoma tumor showing sensitivity among the 5 colony forming cells tested in vitro at compound concentration of 0.1 uM; format: functional; outline: as §1
Breast carcinoma cell [46] = experiment: Number of colony forming cells of human breast tumor showing sensitivity among the 4 colony forming cells tested in vitro at compound concentration of 0.1 uM; format: functional; outline: as §1
[47] = Number of colony forming cells of human gynecologic tumor showing sensitivity among the 4 colony forming cells tested in vitro at compound concentration of 10 uM; format: functional; outline: as §1
[48] = Number of colony forming cells of human lung tumor showing sensitivity among the 2 colony forming cells tested in vitro at compound concentration of 10 uM; format: functional; outline: as §1
[49] = Number of colony forming cells of human gynecologic tumor showing sensitivity among the 4 colony forming cells tested in vitro at compound concentration of 0.1 uM; format: functional; outline: as §1
[50] = Number of colony forming cells of human ovary tumor showing sensitivity among the 11 colony forming cells tested in vitro at compound concentration of 1.0 uM; format: functional, Female gonad; outline: as §1
Breast carcinoma cell [51] = experiment: Number of colony forming cells of human breast tumor showing sensitivity among the 4 colony forming cells tested in vitro at compound concentration of 10 uM; format: functional; outline: as §1
[52] = Number of colony forming cells of human sarcoma tumor showing sensitivity among the 8 colony forming cells tested in vitro at compound concentration of 10 uM; format: functional; outline: as §2
[53] = Number of colony forming cells of human stomach tumor showing sensitivity among the 1 colony forming cells tested in vitro at compound concentration of 10 uM; format: functional; outline: as §2
[54] = Number of colony forming cells of human ovary tumor showing sensitivity among the 12 colony forming cells tested in vitro at compound concentration of 10 uM; format: functional, Female gonad; outline: as §1
[55] = Number of colony forming cells of human myeloma tumor showing sensitivity among the 3 colony forming cells tested in vitro at compound concentration of 1.0 uM; format: functional; outline: as §1
[56] = Number of colony forming cells of human sarcoma tumor showing sensitivity among the 2 colony forming cells tested in vitro at compound concentration of 0.1 uM; format: functional; outline: as §2
[57] = Number of colony forming cells of human ovary tumor showing sensitivity among the 12 colony forming cells tested in vitro at compound concentration of 0.1 uM; format: functional, Female gonad; outline: as §1
[58] = Number of colony forming cells of human stomach tumor showing sensitivity among the 1 colony forming cells tested in vitro at compound concentration of 0.1 uM; format: functional; outline: as §2
[59] = Number of colony forming cells of human lung tumor showing sensitivity among the 2 colony forming cells tested in vitro at compound concentration of 1.0 uM; format: functional; outline: as §1

N#CC1CN1C(=O)Nc1ccccc1 (stereo not given)
Sensitivity [1]: 2
IC50 (MCF7 [2]): 2.6 µM
Sensitivity [3]: 1
Sensitivity [4]: 0
Sensitivity [5]: 10
Sensitivity (Breast carcinoma cell [6]): 2
Sensitivity [7]: 1
Sensitivity [8]: 4
Sensitivity [9]: 2
IC50 (L1210 [10]): 1.2 µM
Sensitivity [11]: 3
IC50 (MCF7 [12]): 2.9 µM
Sensitivity [13]: 10
IC50 (RPMI-8226 [14]): 8 µM
Sensitivity [15]: 10
Sensitivity [16]: 3
IC50 (RPMI-8226 [17]): 5.3 µM
IC50 (WiDr [18]): 5 µM
Sensitivity [19]: 1
Sensitivity [20]: 2
Sensitivity (Breast carcinoma cell [21]): 2
Sensitivity [22]: 2
IC50 (A-375): 11 µM
IC50 (L1210 [23]): 11 µM
Sensitivity [24]: 5
Sensitivity [25]: 3
Sensitivity [26]: 0
Sensitivity [27]: 2
IC50 (OVCAR-3): 6.8 µM
Sensitivity [28]: 2
IC50 (WiDr [29]): 12 µM
Sensitivity (Breast carcinoma cell [30]): 3
IC50 (MCF7 [31]): 4.3 µM
IC50 (A549): 9 µM
Sensitivity [32]: 1
Sensitivity [33]: 8

N#CC1CN1C(=O)Nc1cccc2ccccc12 (stereo not given)
IC50 (MCF7 [2]): 1.7 µM
IC50 (L1210 [10]): 7.2 µM
IC50 (MCF7 [12]): 2 µM
IC50 (RPMI-8226 [14]): 8.9 µM
IC50 (RPMI-8226 [17]): 8 µM
IC50 (WiDr [18]): 2.4 µM
IC50 (A-375): 4.2 µM
IC50 (L1210 [23]): 2.5 µM
IC50 (OVCAR-3): 5.9 µM
IC50 (WiDr [29]): 2.5 µM
IC50 (MCF7 [31]): 2 µM
IC50 (A549): 2.5 µM

CCOC(=O)CNC(=O)N1CC1C#N (stereo not given)
IC50 (MCF7 [2]): 17 µM
IC50 (RPMI-8226 [14]): 30 µM
IC50 (RPMI-8226 [17]): 25 µM
IC50 (WiDr [18]): 31 µM
IC50 (A-375): 51 µM
IC50 (L1210 [23]): 13 µM
IC50 (L1210 [34]): 13 µM
IC50 (WiDr [29]): 33 µM
IC50 (MCF7 [31]): 11 µM
IC50 (A549): 24 µM
IC50 (MCF7 [35]): 15 µM

N=C1NC(=O)N2CC12 (stereo not given) [IMEXON]
Sensitivity [36]: 4
IC50 (MCF7 [2]): > 18 µM
Sensitivity [37]: 0
Sensitivity (Breast carcinoma cell [38]): 2
Sensitivity [39]: 3
Sensitivity [40]: 2
Sensitivity [41]: 3
IC50 (MCF7 [12]): > 18 µM
Sensitivity [42]: 0
IC50 (RPMI-8226 [17]): 17 µM
Sensitivity [43]: 8
Sensitivity [44]: 0
IC50 (WiDr [18]): > 72 µM
Sensitivity [45]: 3
Sensitivity (Breast carcinoma cell [46]): 0
Sensitivity [47]: 1
Sensitivity [48]: 2
Sensitivity [49]: 0
Sensitivity [50]: 3
Sensitivity (Breast carcinoma cell [51]): 3
Sensitivity [52]: 5
Sensitivity [53]: 1
Sensitivity [54]: 8
Sensitivity [55]: 3
Sensitivity [56]: 0
IC50 (WiDr [29]): > 72 µM
IC50 (MCF7 [31]): > 18 µM
IC50 (A549): > 72 µM
Sensitivity [57]: 4
Sensitivity [58]: 0
Sensitivity [59]: 0
